Hits are enriched below; roughly 4.6% of the tested compounds scored in any of these assays.
FAS-TE inh: FAS thioesterase (human) inhibition. 360,000 tested, 0.67% active. recombinant FAS-TE, OMFH fluorogenic substrate, fluorescence endpoint. AID 602261. inhibition, % at 15 µM. P49327;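 active means compounds whose normalised, plate-corrected inhibition of enzyme fluorescence in the single-dose primary screen is 50% or more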;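 further: 0% = DMSO with enzyme and 100% = substrate without enzyme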
UCH37 inh: blocks the human deubiquitinase UCH37; Q9Y5K5; purified proteasome/UCH37, Ub-AMC cleavage fluorescence; inhibition, % (test concentration not listed); 330,000 tested, 0.33% active; AID 588478;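 active means mean inhibition over replicate wells above about 20%, limit read from the data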;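 further: 0% = compound-free wells with enzyme and 100% = wells lacking proteasome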
Target sequence (Q9Y5K5 whole entry, looked up): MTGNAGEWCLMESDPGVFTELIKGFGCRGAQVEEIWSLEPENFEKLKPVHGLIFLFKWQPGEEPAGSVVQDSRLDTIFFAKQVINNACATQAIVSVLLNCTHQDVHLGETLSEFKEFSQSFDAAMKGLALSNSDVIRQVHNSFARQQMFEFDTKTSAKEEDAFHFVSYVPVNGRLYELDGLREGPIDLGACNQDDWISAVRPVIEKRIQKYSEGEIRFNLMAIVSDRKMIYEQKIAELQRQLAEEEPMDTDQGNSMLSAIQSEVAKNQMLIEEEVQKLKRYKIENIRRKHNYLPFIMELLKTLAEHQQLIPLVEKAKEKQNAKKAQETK
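Test system – human UCH37 enzyme supplied as purified proteasome complex · Incubation – 30 min preincubation with enzyme, 25 min cleavage at room temperature · Detection – AMC fluorescence from Ub-AMC cleavage, excitation 355 nm, emission 460 nm · Benchmarks – no-proteasome wells (full inhibition) and compound-free wells (no inhibition)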
ALR inh: blocks human ALR sulfhydryl oxidase activity. 290,000 tested, 3.8% active. AID 485317. purified ALR, DTT oxidation, H2O2 HRP-luminol luminescence. P55789. inhibition, % (test concentration not listed);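 active means mean replicate inhibition above about 79%, with every replicate also reaching it, limit read from the data; inconclusive means only one of the two criteria met; inactive means mean below limit and not every replicate reaching it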
Target sequence (P55789 whole entry, looked up): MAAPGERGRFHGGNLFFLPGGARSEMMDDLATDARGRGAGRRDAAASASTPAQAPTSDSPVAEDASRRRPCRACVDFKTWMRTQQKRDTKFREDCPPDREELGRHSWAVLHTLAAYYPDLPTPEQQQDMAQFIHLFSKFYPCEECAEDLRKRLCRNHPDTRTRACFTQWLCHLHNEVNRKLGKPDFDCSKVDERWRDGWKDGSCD
HDAC3 inh: human HDAC3 inhibition | O15379 | recombinant HDAC3, fluorogenic peptide/trypsin coupled, fluorescence | inhibition, % at 8.3 µM | 320,000 tested, 0.15% active | AID 2718; in the data active means inhibition above about 26%, passing the limit was not always enough; inconclusive means no clear call, values can overlap the other calls
PfM18AAP inh: PfM18AAP enzyme inhibition. recombinant PfM18AAP, H-Glu-NHMec fluorogenic cleavage. inhibition, % at 7.35 µM. 290,000 tested, 1.2% active. AID 1822;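 active means inhibition above the campaign mean inhibition over all tested compounds plus 3 SD, cut at about 28% in these data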;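 further: 0% = plate median of test compound wells and 100% = 2 mM ZnCl2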
Rtt109 Vps75: inhibitors of Candida albicans Rtt109/Vps75 histone acetyltransferase | Q5AAJ8 | AID 540336 | 330,000 tested, 0.16% active | purified Rtt109/Vps75, ThioGlo CoA-SH fluorescence, 4 h | inhibition, % at 34.9 µM;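 active means inhibition of at least 50% in every replicate; inconclusive means best replicate reaches 50% inhibition but some replicates fall short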
Starred values were filed as active, the others as inactive; i = inactive; ? = inconclusive; nt = not tested or not shown.

SMILES	FAS-TE inh	UCH37 inh	ALR inh	HDAC3 inh	PfM18AAP inh	Rtt109 Vps75
N#CCCN(C(=O)CSc1ccc2c(c1)OCCO2)c1ccc(F)cc1	0.2	-0.6	98.0*	0.0	5.5	-1.1
Cc1nc2ccccc2c(=O)n1CCc1ccc(O)cc1	0.9	4.5	95.8*	-0.3	2.2	nt
Cc1cc(SCCC(=O)O)nc2ccccc12	-11.0	0.5	4.7	-6.6	29.5*	5.2
Cc1cc(SCC(=O)N/N=C/c2ccc(C(=O)O)cc2)nc2ccccc12	-5.1	nt	99.3*	6.0	-4.2	-0.6
Cc1nc(Sc2nnnn2C)c2c3c(sc2n1)CCC3	3.5	-15.7	94.2*	-10.2	-7.9	4.4
CC(=NNc1ccc2nncn2n1)c1ccccn1	nt	9.5	nt	nt	nt	nt
Cc1[nH]c2ccccc2c1C=NNC(=O)CNC(=O)c1ccco1	nt	9.3	nt	nt	nt	nt
COc1ccc2c(c1)[C@H]1[C@H](CO2)[C@H](c2ccccc2)[C@@]2(C)C(=O)N[C@H](C)C(=O)N12	-8.5	nt	nt	nt	nt	4.2
O=C(CCCCn1cnc2c(=S)nc[nH]c21)Nc1ccc(C(=O)O)cc1	-2.4	3.7	nt	nt	nt	16.8
COc1cc(C=C(C(C)=O)C(C)=O)ccc1O	-12.8	6.8	98.3*	3.6	20.0	15.9
CCCCCCCCCCn1c2c(c(=N)c3c1CCC3)CCC2	-6.1	11.2	-1.5	3.3	-6.8	76.5*
O=C(c1ccco1)N1CCN=C1SCc1ccccc1Cl	10.1	8.4	99.1*	10.9	-3.8	-4.6
CCOc1c(Cl)cc(C=NNC(N)=S)cc1OC	nt	6.6	nt	nt	nt	nt
CCc1ccc(-n2c(Cc3ccccc3)n[nH]c2=S)cc1	-1.9	3.3	12.1	-2.8	10.1	5.6
O=C1ON=C(c2ccc([N+](=O)[O-])cc2)/C1=C/c1ccccc1O	-7.5	2.7	98.3*	-0.2	28.7*	1.5
COCCNC(=O)CC(C)=NNC(=O)C(=O)NC1CCCCC1	nt	-0.6	nt	nt	nt	nt
COc1ccc(Br)cc1C=NNC(=O)c1ccco1	nt	4.1	nt	nt	nt	nt
O=C(C1CCCN(S(=O)(=O)c2cnc[nH]2)C1)N1CCN(c2ccc(Cl)cc2)CC1 (stereo unspecified)	-19.9	5.0	95.8*	3.3	-1.6	-3.6
Cc1ccc(-c2ccc(/C=N/N=C3/NC(=O)C(CC(=O)O)S3)o2)c([N+](=O)[O-])c1 (stereo unspecified)	-5.6	nt	98.9*	11.6	24.3	16.2
CC(C)c1ccc2oc(-c3cc(N)ccc3O)nc2c1	7.4	4.0	93.0*	-7.3	15.4	10.0
Cc1ccc(-n2c(-c3cccc(C)c3)n[nH]c2=S)cc1	-6.8	2.6	14.4	0.9	-2.4	33.3
CCOc1cc(/C=C/c2cc(C(=O)O)c3ccccc3n2)ccc1OC	-11.6	2.9	0.9	-1.1	-3.5	-2.1
S=C(NCCc1ccccc1)NN=Cc1ccccc1Cl	nt	6.7	nt	nt	nt	nt
Cc1ccc(NNC(=O)c2ccno2)c(C)c1	-3.5	0.5	99.2*	3.0	17.5	4.8
Cn1ccnc1SCC(=O)c1c[nH]c2ccccc12	-5.6	3.9	96.2*	-7.1	2.7	-3.4
SMILES	FAS-TE inh	UCH37 inh	ALR inh	HDAC3 inh	PfM18AAP inh	Rtt109 Vps75
O=C(O)c1ccc(C=NNc2ccccn2)cc1	nt	13.6	nt	nt	nt	nt
CCOc1cccc2cc(-c3csc(NC(=O)CCC(=O)NCCN4CCCCC4C)n3)c(=O)oc12 (stereo unspecified)	-1.1	-38.9	99.3*	8.3	16.1	-11.9
Cc1nn(-c2ccccc2)c(Cl)c1C=NNc1nc2ccccc2[nH]1	nt	4.7	nt	nt	nt	nt
CN(C)c1ccc(NC(=O)/C=C/c2ccccc2Cl)cc1	-5.7	5.2	39.9	?	6.0	56.1*
CC(=O)Nc1ccc(C=NNC(=O)c2cccs2)cc1	nt	-46.7	nt	nt	nt	nt
CC1Cc2ccccc2N1C(=O)COC(=O)c1ccco1 (stereo unspecified)	-3.5	nt	nt	nt	nt	nt
CCOc1cc(C=NNC(=O)c2cc(C3CC3)[nH]n2)ccc1O	nt	0.3	nt	nt	nt	nt
COc1ccc(CS(=O)(=O)/C(Cl)=C(/Cl)C(=O)Nc2ccc(OC)nc2)cc1	34.5	4.9	97.9*	-9.1	-29.1	-1.2
CC(=O)Nc1cccc(C(C)=NNC(=O)c2cc(-c3ccncc3)nc3ccccc23)c1	nt	1.5	nt	nt	nt	nt
Cn1nc([N+](=O)[O-])nc1N1CCN(c2ccc(F)cc2)CC1	-5.4	4.0	-1.1	2.0	28.3*	-3.9
Cc1ccc(CNS(=O)(=O)c2ccc3c(c2)NC(=O)CS3)cc1	-3.1	3.7	7.5	2.5	5.0	1.9
Cc1cc(Nc2ccc(Cl)cc2)n2ncnc2n1	1.1	-1.7	-5.0	-7.0	0.1	2.9
CCCC(=O)n1nc(-c2ccco2)nc1SCc1ccccc1	20.1	nt	66.4	47.8*	8.0	9.3
COc1ccc(C=NNC(=O)c2ccc3c(c2)NC(=O)C(C)(C)O3)cc1OC	nt	-151.2	nt	nt	nt	nt
CCOC(=O)N1CCN(C(=O)CSCC(=O)Nc2nc(-c3ccc4c(c3)OCO4)cs2)CC1	-10.0	-1.1	99.0*	-1.6	-0.9	3.0
COc1ccc(CCNC(=O)COC(=O)CCC(=O)c2ccc(F)cc2)cc1	-0.1	4.5	84.6*	1.1	-7.8	19.1
CCn1c(/C=C/c2ccc(O)cc2)nc2ccccc2c1=O	-0.8	-6.0	97.6*	-3.6	-9.4	4.6
CC(CC(=O)NC(C)c1ccccc1)=NNC(N)=S (stereo unspecified)	nt	1.7	nt	nt	nt	nt
COc1ccc(-c2nc(CS(=O)CC(=O)NCc3cccnc3)c(C)o2)cc1 (stereo unspecified)	-8.2	5.8	99.4*	4.1	3.3	-5.1
N#Cc1c(C(F)(F)F)cc(-c2ccc(F)cc2)nc1SCC(=O)O	17.2	8.1	-11.2	0.9	3.5	-8.7
CC(=NOC(=O)Nc1ccccc1)c1ccc(C)cc1	nt	2.9	nt	nt	nt	nt
Cc1ccc(CNC(=O)CC(C)S(=O)(=O)c2ccc3c(c2)NC(=O)CS3)o1 (stereo unspecified)	-7.9	2.5	97.9*	-1.0	-25.7	-0.2
CC(=NNC(=O)Cn1nc(C)c([N+](=O)[O-])c1C)c1ccco1	nt	6.5	nt	nt	nt	nt
CCOc1ccc(-c2cc(C(=O)NN=Cc3cccnc3)c3ccccc3n2)cc1	nt	-52.5	nt	nt	nt	nt
CC(=NN1CCN(C2c3ccccc3-c3ccccc32)CC1)c1cccnc1	nt	5.5	nt	nt	nt	nt
SMILES	FAS-TE inh	UCH37 inh	ALR inh	HDAC3 inh	PfM18AAP inh	Rtt109 Vps75
CC(=O)N1C(=O)c2cccc3cccc(c23)C(=O)N1C(C)=O	nt	-25.4	-11.7	-6.1	3.2	nt
COc1ccc(C(=O)CSC2=C(C#N)C3(CCCCC3)C(C#N)=C(N)N2)cc1	6.4	2.0	87.2*	10.9	4.3	-0.1
CC(=NOCC(=O)NC12CC3CC(CC(C3)C1)C2)c1cc2ccccc2o1	nt	2.3	nt	nt	nt	nt
COc1cc(C=NS(=O)(=O)CCc2ccccc2)cc(OC)c1O	nt	7.9	nt	nt	nt	nt
Cc1sc2nc(CSCC(=O)NC(C)(C)C)[nH]c(=O)c2c1C	-11.4	-2.4	98.8*	13.4	4.7	nt
C=CCn1sc(N)c(C(=O)OCC)c1=S	-1.2	-1.2	99.2*	4.2	3.2	8.1

Screens: PubChem, several laboratories
